How the values were obtained:
[1] = folding enthalpy; higher = less favourable; fluorescence melt of hairpins on a sequencing array, two-state fit; details: sodium 0.088 M
How it was run: (§1)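 Cy3 fluorescence of library hairpins on a sequenced MiSeq flow cell, with annealed Cy3 and quencher oligos, was imaged in 50 mM Na-HEPES pH 8.0, 25 mM NaCl in 2.5 °C steps up to 60 °C. Signals were normalised to pre-quench Cy3 and to control variants. Melting temperature and folding enthalpy came from bootstrapped two-state fits, inverse-variance combined over four replicates. Fitted temperatures were raised by 9.35 °C to match UV melts.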

[2] = melting temperature; fluorescence melt of hairpins on a sequencing array, two-state fit, raised by 9.35 °C to match UV melts; details: sodium 0.088 M
How it was run: as §1

Sequence | folding enthalpy [1] | Tm [2]
GATCATTAGTATGATC ((((((....)))))) | -31.8 kcal/mol | 45.2 °C
GATCATTATAATGATC ((((((....)))))) | -33.1 kcal/mol | 49.7 °C
GATCATTCACATGATC ((((((....)))))) | -39.8 kcal/mol | 46.6 °C
GATCATTCCTATGATC ((((((....)))))) | -31.5 kcal/mol | 49.7 °C
GATCATTCGATGATC ((((((...)))))) | -35.8 kcal/mol | 47.2 °C
GATCATTCGCATGATC ((((((....)))))) | -34 kcal/mol | 47.5 °C
GATCATTCGGATGATC ((((((....)))))) | -35.5 kcal/mol | 48.1 °C
GATCATTCTAATGATC ((((((....)))))) | -31.9 kcal/mol | 49.4 °C
GATCATTCTGATGATC ((((((....)))))) | -39.7 kcal/mol | 49.5 °C
GATCATTGCCATGATC ((((((....)))))) | -39.3 kcal/mol | 46.4 °C
GATCATTGGATGATC ((((((...)))))) | -31.7 kcal/mol | 44.8 °C
GATCATTTGGATGATC ((((((....)))))) | -36.9 kcal/mol | 48.5 °C
GATCATTTTCATGATC ((((((....)))))) | -31.1 kcal/mol | 47.6 °C
GATCCAAAATGGATC ((((((...)))))) | -31.5 kcal/mol | 48.9 °C
GATCCAAAGCTGGATC ((((((....)))))) | -36.3 kcal/mol | 47.2 °C
GATCCAAAGGTGGATC ((((((....)))))) | -26.1 kcal/mol | 47 °C
GATCCAAAGTGGATC ((((((...)))))) | -30.9 kcal/mol | 48.8 °C
GATCCAAATTTGGATC ((((((....)))))) | -36.1 kcal/mol | 52.9 °C
GATCCAACCCTGGATC ((((((....)))))) | -29 kcal/mol | 48.3 °C
GATCCAACGGTGGATC ((((((....)))))) | -43.3 kcal/mol | 49 °C
GATCCAACTTTGGATC ((((((....)))))) | -43.3 kcal/mol | 51 °C
GATCCAAGAGTGGATC ((((((....)))))) | -28.6 kcal/mol | 46 °C
GATCCAATATGGATC ((((((...)))))) | -38.7 kcal/mol | 51.3 °C
GATCCAATCATGGATC ((((((....)))))) | -37.5 kcal/mol | 50.8 °C

Sequence | folding enthalpy [1] | Tm [2]
GATCCACAATTGGATC ((((((....)))))) | -32.4 kcal/mol | 47.5 °C
GATCCACACATGGATC ((((((....)))))) | -40 kcal/mol | 52.4 °C
GATCCACACCTGGATC ((((((....)))))) | -44.8 kcal/mol | 51 °C
GATCCACAGCTGGATC ((((((....)))))) | -31.7 kcal/mol | 47.6 °C
GATCCACATCTGGATC ((((((....)))))) | -29.1 kcal/mol | 49.2 °C
GATCCACCCTTGGATC ((((((....)))))) | -34.8 kcal/mol | 50.4 °C
GATCCACCGGTGGATC ((((((....)))))) | -50 kcal/mol | 60.3 °C
GATCCACCTTTGGATC ((((((....)))))) | -34.9 kcal/mol | 50.1 °C
GATCCACGAAAGTGCATC (((.(((....))).))) | -16.1 kcal/mol | 32.8 °C
GATCCACGAATGGATC ((((((....)))))) | -34.4 kcal/mol | 48.1 °C
GATCCACGCTGGATC ((((((...)))))) | -31.3 kcal/mol | 51.6 °C
GATCCACGTGTGGATC ((((((....)))))) | -44.5 kcal/mol | 65.9 °C
GATCCACTCGTGGATC ((((((....)))))) | -45.8 kcal/mol | 63.2 °C
GATCCACTCTGGATC ((((((...)))))) | -36.5 kcal/mol | 52.4 °C
GATCCACTTGTGGATC ((((((....)))))) | -37.5 kcal/mol | 66.5 °C
GATCCAGAATGGATC ((((((...)))))) | -50.9 kcal/mol | 58.1 °C
GATCCAGAGCTGGATC ((((((....)))))) | -37.6 kcal/mol | 50.4 °C
GATCCAGAGTGGATC ((((((...)))))) | -31.3 kcal/mol | 48.8 °C
GATCCAGATATGGATC ((((((....)))))) | -41.7 kcal/mol | 57.1 °C
GATCCAGATTGGATC ((((((...)))))) | -34.1 kcal/mol | 50.6 °C
GATCCAGCAGTGGATC ((((((....)))))) | -41.1 kcal/mol | 52.7 °C
GATCCAGCGATGGATC ((((((....)))))) | -42.4 kcal/mol | 55.6 °C
GATCCAGGAATGGATC ((((((....)))))) | -40.6 kcal/mol | 54 °C
GATCCAGGCGTGGATC ((((((....)))))) | -40.9 kcal/mol | 53.6 °C

Sequence | folding enthalpy [1] | Tm [2]
GATCCAGGTTGGATC ((((((...)))))) | -41.9 kcal/mol | 50.7 °C
GATCCAGGTTTGGATC ((((((....)))))) | -42.5 kcal/mol | 51.7 °C
GATCCAGTCTGGATC ((((((...)))))) | -38.1 kcal/mol | 55.1 °C
GATCCAGTGCTGGATC ((((((....)))))) | -47.8 kcal/mol | 52.8 °C
GATCCAGTGTTGGATC ((((((....)))))) | -36.9 kcal/mol | 50.8 °C
GATCCAGTTTTGGATC ((((((....)))))) | -41.6 kcal/mol | 52.4 °C
GATCCATAATGGATC ((((((...)))))) | -34.8 kcal/mol | 49.6 °C
GATCCATACATGGATC ((((((....)))))) | -50.8 kcal/mol | 55.8 °C
GATCCATACTGGATC ((((((...)))))) | -37.6 kcal/mol | 51.4 °C
GATCCATAGTGGATC ((((((...)))))) | -38.1 kcal/mol | 49.2 °C
GATCCATATCTGGATC ((((((....)))))) | -35.5 kcal/mol | 49.7 °C
GATCCATATTGGATC ((((((...)))))) | -37.3 kcal/mol | 51.7 °C
GATCCATCGCTGGATC ((((((....)))))) | -39.1 kcal/mol | 50.8 °C
GATCCATCTTGGATC ((((((...)))))) | -35.2 kcal/mol | 51.6 °C
GATCCATGACTGGATC ((((((....)))))) | -35.5 kcal/mol | 48.6 °C
GATCCATGAGTGGATC ((((((....)))))) | -35.3 kcal/mol | 55 °C
GATCCATGCTGGATC ((((((...)))))) | -35.3 kcal/mol | 52 °C
GATCCATGGGTGGATC ((((((....)))))) | -41.4 kcal/mol | 54.4 °C
GATCCATGGTTGGATC ((((((....)))))) | -42.8 kcal/mol | 51.3 °C
GATCCATGTCTGGATC ((((((....)))))) | -40.9 kcal/mol | 50.5 °C
GATCCATTCGTGGATC ((((((....)))))) | -41.1 kcal/mol | 55.3 °C
GATCCCAACCGGGATC ((((((....)))))) | -35.1 kcal/mol | 63.4 °C
GATCCCAAGGGGGATC ((((((....)))))) | -33 kcal/mol | 58.1 °C
GATCCCAAGTGGGATC ((((((....)))))) | -37.4 kcal/mol | 60.5 °C

Sequence | folding enthalpy [1] | Tm [2]
GATCCCACACGGGATC ((((((....)))))) | -43.7 kcal/mol | 63.1 °C
GATCCCACTTGGGATC ((((((....)))))) | -42.5 kcal/mol | 61.1 °C
GATCCCAGCGGGGATC ((((((....)))))) | -34.9 kcal/mol | 60.6 °C
GATCCCAGGGGGATC ((((((...)))))) | -34.7 kcal/mol | 67 °C
GATCCCATAAGGGATC ((((((....)))))) | -39.4 kcal/mol | 63.9 °C
GATCCCATCTGGGATC ((((((....)))))) | -36.2 kcal/mol | 62.6 °C
GATCCCATGCGGGATC ((((((....)))))) | -34 kcal/mol | 60.6 °C
GATCCCATGGGGGATC ((((((....)))))) | -32.4 kcal/mol | 60.1 °C
GATCCCCAAGGGATC ((((((...)))))) | -30.9 kcal/mol | 58.9 °C
GATCCCCACTGGGATC ((((((....)))))) | -35.3 kcal/mol | 62.2 °C
GATCCCCAGGGGGATC ((((((....)))))) | -29 kcal/mol | 65.5 °C
GATCCCCCATGGGATC ((((((....)))))) | -36.5 kcal/mol | 59.9 °C
GATCCCCCCGGGATC ((((((...)))))) | -33.1 kcal/mol | 65.8 °C
GATCCCCGCGGGATC ((((((...)))))) | -34.5 kcal/mol | 65.9 °C
GATCCCCTAAGGGATC ((((((....)))))) | -39.1 kcal/mol | 63.2 °C
GATCCCCTACGGGATC ((((((....)))))) | -35.3 kcal/mol | 61.9 °C
GATCCCCTATGGGATC ((((((....)))))) | -36.9 kcal/mol | 60.8 °C
GATCCCCTCAGGGATC ((((((....)))))) | -41.7 kcal/mol | 66 °C
GATCCCCTCGGGATC ((((((...)))))) | -35.6 kcal/mol | 61.4 °C
GATCCCGAAAGGGAAATC ((((((....)))..))) | -12.1 kcal/mol | 35.1 °C
GATCCCGAAAGGGAATC ((((((....))).))) | -14.5 kcal/mol | 49.6 °C
GATCCCGAAAGGGATATC ((((((....)))..))) | -15.6 kcal/mol | 52 °C
GATCCCGAAAGGGGAATC ((((((....)))..))) | -12.3 kcal/mol | 36.1 °C
GATCCCGAAAGGGGGATC ((((((....)))..))) | -20.1 kcal/mol | 51 °C

— the array DNA melting data of Ke et al. (doi:10.1101/2024.01.08.574731)
